Active and inactive are the calls of the source. No cut-off for these calls is given here.
What was measured:
[1] = target: T1, HTH-type quorum-sensing regulator RhlR (Pseudomonas aeruginosa (strain ATCC 15692 / PAO1 / 1C / PRS 101 / LMG12228)) (UniProt P54292); assay: Agonist activity at Pseudomonas aeruginosa RhlR expressed in Escherichia coli DH5alpha assessed as relative protein activity at 100 uM incubated for 1.5 hrs by luminescence reporter gene assay relative to control
T1 sequence (whole entry): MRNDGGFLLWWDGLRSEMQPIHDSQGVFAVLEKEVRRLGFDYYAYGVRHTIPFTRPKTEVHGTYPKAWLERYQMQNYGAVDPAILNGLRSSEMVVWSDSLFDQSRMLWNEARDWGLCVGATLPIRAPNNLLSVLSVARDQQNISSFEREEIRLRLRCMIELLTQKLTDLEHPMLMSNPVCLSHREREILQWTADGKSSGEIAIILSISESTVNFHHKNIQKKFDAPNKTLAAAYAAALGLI

[2] = target: T1, HTH-type quorum-sensing regulator RhlR (Pseudomonas aeruginosa (strain ATCC 15692 / PAO1 / 1C / PRS 101 / LMG12228)); assay: Antagonist activity at Pseudomonas aeruginosa RhlR expressed in Escherichia coli DH5alpha assessed as relative protein activity at 100 uM incubated for 1.5 hrs in presence of N-butyryl-L-homoserine lactone by luminescence reporter gene assay relative to control; set-up: scale not given: the % may be the effect or the level left
Method in brief: (§1)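 E. coli DH5α sdiA mutant carrying RhlR and rhlA::lacZ plasmids, at OD595 0.3 in LB. Compound given with BHL (10 µM per footnote) and 0.4% arabinose, 37 °C for 1.5 h.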

[3] = target: T1, HTH-type quorum-sensing regulator RhlR (Pseudomonas aeruginosa (strain ATCC 15692 / PAO1 / 1C / PRS 101 / LMG12228)); assay: Modulation of RhlR in Pseudomonas aeruginosa assessed as biofilm formation at 10 uM incubated for 24 hrs under static condition by crystal violet staining based assay relative to control
Pseudomonas aeruginosa [4] = assay: Antibacterial activity against Pseudomonas aeruginosa assessed as bacterial growth at 100 uM incubated for 24 hrs relative to control; format: functional
Method in brief: (§2)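 P. aeruginosa overnight culture (OD595 1.0) diluted 1:20 in AB medium (pH 7.5, 1% glucose, casamino acids, arginine) with compound, in borosilicate bottles, 37 °C for 24 h without shaking. Growth taken as OD595 of the suspended culture. Attached cells washed twice with PBS, stained with 0.1% crystal violet for 10 min, dye eluted in ethanol and read at 545 nm.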

[5] = target: T1, HTH-type quorum-sensing regulator RhlR (Pseudomonas aeruginosa (strain ATCC 15692 / PAO1 / 1C / PRS 101 / LMG12228)); assay: Modulation of RhlR in Pseudomonas aeruginosa assessed as biofilm formation at 100 uM incubated for 24 hrs under static condition by crystal violet staining based assay relative to control
Pseudomonas aeruginosa [6] = assay: Antibacterial activity against Pseudomonas aeruginosa assessed as bacterial growth at 10 uM incubated for 24 hrs relative to control; format: functional; method in brief: as §2
[7] = target: T1, HTH-type quorum-sensing regulator RhlR (Pseudomonas aeruginosa (strain ATCC 15692 / PAO1 / 1C / PRS 101 / LMG12228)); assay: Antagonist activity at RhlR in Pseudomonas aeruginosa assessed as rhamnolipid production at 100 uM incubated for 24 hrs by Orcinol staining based assay relative to control; set-up: scale not given: the % may be the effect or the level left
[8] = target: T1, HTH-type quorum-sensing regulator RhlR (Pseudomonas aeruginosa (strain ATCC 15692 / PAO1 / 1C / PRS 101 / LMG12228)); assay: Antagonist activity at Pseudomonas aeruginosa RhlR expressed in Escherichia coli DH5alpha assessed as relative protein activity at 10 uM incubated for 1.5 hrs in presence of N-butyryl-L-homoserine lactone by luminescence reporter gene assay relative to control; set-up: scale not given: the % may be the effect or the level left; method in brief: as §1
[9] = target: T1, HTH-type quorum-sensing regulator RhlR (Pseudomonas aeruginosa (strain ATCC 15692 / PAO1 / 1C / PRS 101 / LMG12228)); assay: Antagonist activity at RhlR in Pseudomonas aeruginosa assessed as rhamnolipid production at 10 uM incubated for 24 hrs by Orcinol staining based assay relative to control; set-up: scale not given: the % may be the effect or the level left
[10] = target: T1, HTH-type quorum-sensing regulator RhlR (Pseudomonas aeruginosa (strain ATCC 15692 / PAO1 / 1C / PRS 101 / LMG12228)); assay: Agonist activity at Pseudomonas aeruginosa RhlR expressed in Escherichia coli DH5alpha assessed as relative protein activity at 1000 uM incubated for 1.5 hrs by luminescence reporter gene assay relative to control

SMILES	Activity [1] [%]	Activity [2] [%]	also measured
CCCC[C@H](O)C#Cc1ccc(F)c(F)c1	2	64	–
CCCCC[C@H](O)C#Cc1ccc(O)c(OC)c1	3	34	Activity [3]: Active; Activity (Pseudomonas aeruginosa [4]): inactive
CCCC(O)CC(=O)CCc1cc(F)cc(OC)c1 (centres undefined)	3	85	–
CCCCCCCCC(O)CC(=O)CCc1ccc(O)c(OC)c1 (centres undefined)	2	41	Activity [3]: Active; Activity (Pseudomonas aeruginosa [4]): inactive
CCCCC(=O)C#Cc1ccc(F)c(F)c1	4	16	Activity [5]: 55%; Activity (Pseudomonas aeruginosa [6]): 100%; Activity [3]: 75%; Activity [7]: 49%; Activity [8]: 29%; Activity [9]: 59%; Activity (Pseudomonas aeruginosa [4]): 89%; Activity [10]: 6%
CCCCCCCC(O)CC(=O)CCc1ccc(O)c(OC)c1 (centres undefined)	2	90	–
CCCC(O)CC(=O)CCc1ccc(O)cc1 (centres undefined)	3	64	–
CCCCCC(=O)C#Cc1ccc(F)c(F)c1	3	17	Activity [5]: 56%; Activity (Pseudomonas aeruginosa [6]): 100%; Activity [3]: 71%; Activity [7]: 58%; Activity [8]: 39%; Activity [9]: 60%; Activity (Pseudomonas aeruginosa [4]): 88%; Activity [10]: 5%
CCC[C@@H](O)C#Cc1ccc(F)c(F)c1	3	25	Activity [5]: 60%; Activity (Pseudomonas aeruginosa [6]): 98%; Activity [3]: 74%; Activity [7]: 48%; Activity [8]: 45%; Activity [9]: 60%; Activity (Pseudomonas aeruginosa [4]): 102%; Activity [10]: 5%
CCCCCCCCCC(O)CC(=O)CCc1ccc(O)c(OC)c1 (centres undefined)	2	36	Activity [3]: Active; Activity (Pseudomonas aeruginosa [4]): inactive
CCCC(O)CC(=O)CCc1ccc(F)cc1 (centres undefined)	2	51	–
CCCCCC(O)C#Cc1ccc(F)c(F)c1 (racemic)	3	74	–
CCCCCC(=O)C#Cc1ccc(O)c(OC)c1	3	29	Activity [3]: Active; Activity (Pseudomonas aeruginosa [4]): inactive
CCCCCC(=O)CCc1ccc(F)c(F)c1	4	55	–
CCCC(O)CC(=O)CCc1ccc(OC)cc1 (centres undefined)	2	71	–
CCCCC[C@@H](O)C#Cc1ccc(F)c(F)c1	3	72	–
CCCCC[C@H](O)C#Cc1ccc(F)c(F)c1	4	67	–
CCCCC[C@@H](O)C#Cc1ccc(O)c(OC)c1	3	27	Activity [3]: Active; Activity (Pseudomonas aeruginosa [4]): inactive
CCCCC(O)C#Cc1ccc(F)c(F)c1 (racemic)	4	71	–
CCCCC(O)CC(=O)CCc1ccc(O)c(OC)c1 (centres undefined)	2	62	–
CCCC(O)CC(=O)CCc1ccccc1 (centres undefined)	4	88	–
CCCCCCC(O)CC(=O)CCc1ccc(O)c(OC)c1 (centres undefined)	3	83	–
CCCC[C@@H](O)C#Cc1ccc(F)c(F)c1	3	67	–
CCCCCC(O)C#Cc1ccc(O)c(OC)c1 (racemic)	3	32	Activity [3]: Active; Activity (Pseudomonas aeruginosa [4]): inactive
CCCCCC(O)CCc1ccc(F)c(F)c1 (centres undefined)	5	61	–
CCCCCC(=O)CCc1ccc(O)c(OC)c1	2	49	–
CCCCCC(O)CCc1ccc(O)c(OC)c1 (centres undefined)	2	45	–
CCCC(O)CC(=O)CCc1ccc(Cl)cc1 (centres undefined)	2	69	–
CCCCCC(O)/C=C/c1ccc(F)c(F)c1 (centres undefined)	5	55	–

Now from value to molecule, other results behind:

Activity [1] [%]	Activity [2] [%]	SMILES	also measured
2	53	CCCC(O)CC(=O)/C=C/c1ccc(N(C)C)cc1 (centres undefined)	–
2	78	CCCC(O)CC(=O)/C=C/c1cccc(O)c1 (centres undefined)	–
2	60	CCCC(O)CC(=O)/C=C/c1ccc(O)c(F)c1 (centres undefined)	–
2	90	CCCC(O)CC(=O)CCc1cccc(OC)c1 (centres undefined)	–
4	65	CCCC(O)CC(=O)/C=C/c1ccc(O)c(OC)c1 (centres undefined)	Activity [5]: 65%; Activity (Pseudomonas aeruginosa [6]): 102%; Activity [3]: 82%; Activity [7]: 57%; Activity [8]: 73%; Activity [9]: 73%; Activity (Pseudomonas aeruginosa [4]): 95%; Activity [10]: 5%
1	33	CCCC(O)CC(=O)/C=C/c1ccc(F)cc1 (centres undefined)	–
1	76	CCCC(O)CC(=O)CCc1ccc(C)cc1 (centres undefined)	–
1	49	CCCC(O)CC(=O)CCc1ccc(F)c(F)c1 (centres undefined)	–
2	20	CCCC(O)CC(=O)/C=C/c1ccc(F)c(F)c1 (centres undefined)	Activity [5]: 53%; Activity (Pseudomonas aeruginosa [6]): 101%; Activity [3]: 72%; Activity [7]: 50%; Activity [8]: 60%; Activity [9]: 63%; Activity (Pseudomonas aeruginosa [4]): 105%; Activity [10]: 5%
1	69	CCCC(O)CC(=O)/C=C/c1ccc(OC)c(OC)c1 (centres undefined)	–
1	51	CCCC(O)CC(=O)/C=C/c1ccc(O)cc1 (centres undefined)	Activity [3]: Active; Activity (Pseudomonas aeruginosa [4]): inactive
2	41	CCCCCC(O)/C=C/c1ccc(O)c(OC)c1 (centres undefined)	–
1	43	CCCC(O)CC(=O)/C=C/c1ccc(F)c(OC)c1 (centres undefined)	–
2	81	CCCC(O)CC(=O)CCc1cccc(O)c1 (centres undefined)	–
1	55	CCCC(O)CC(=O)/C=C/c1ccc(OC)cc1 (centres undefined)	Activity [3]: Active; Activity (Pseudomonas aeruginosa [4]): inactive
3	43	CCCC(O)CC(=O)/C=C/c1ccc(O)c(O)c1 (centres undefined)	Activity [5]: 72%; Activity (Pseudomonas aeruginosa [6]): 99%; Activity [3]: 84%; Activity [7]: 50%; Activity [8]: 60%; Activity [9]: 56%; Activity (Pseudomonas aeruginosa [4]): 104%; Activity [10]: 5%
3	79	CCCCCC(O)/C=C\c1ccc(O)c(OC)c1 (centres undefined)	–

Activity [1] [%]	Activity [2] [%]	SMILES	also measured
1	79	CCCC(O)CC(=O)CCc1ccc(F)c(OC)c1 (centres undefined)	–
1	98	CCCC(O)CC(=O)CCc1ccc(O)c(OCC)c1 (centres undefined)	–
1	74	CCCC(O)CC(=O)CCc1ccc(N(C)C)cc1 (centres undefined)	–
1	73	CCCC(O)CC(=O)CCc1ccc(O)c(F)c1 (centres undefined)	–
4	93	CCCC(O)CC(=O)/C=C/c1ccccc1 (centres undefined)	–
2	72	CCCC(O)CC(=O)/C=C/c1ccc(C)c(C)c1 (centres undefined)	–
1	91	CCCC(O)CC(=O)/C=C/c1ccc(O)c(OCC)c1 (centres undefined)	–
2	94	CCCC(O)CC(=O)/C=C/c1cccc(OC)c1 (centres undefined)	Activity [5]: 73%; Activity (Pseudomonas aeruginosa [6]): 96%; Activity [3]: 88%; Activity [7]: 83%; Activity [8]: 89%; Activity [9]: 91%; Activity (Pseudomonas aeruginosa [4]): 95%; Activity [10]: 4%
4	51	CCCCCC(=O)/C=C/c1ccc(F)c(F)c1	Activity [5]: 61%; Activity (Pseudomonas aeruginosa [6]): 103%; Activity [3]: 80%; Activity [7]: 62%; Activity [8]: 53%; Activity [9]: 64%; Activity (Pseudomonas aeruginosa [4]): 103%; Activity [10]: 3%
2	47	CCCC(O)CC(=O)CCc1ccc(O)c(O)c1 (centres undefined)	–
3	82	CCCC(O)CC(=O)CCc1ccc(C)c(C)c1 (centres undefined)	–
1	64	CCCC(O)CC(=O)/C=C/c1ccc(Cl)cc1 (centres undefined)	–
3	74	CCCC(O)CC(=O)/C=C/c1cc(F)cc(OC)c1 (centres undefined)	–
2	65	CCCC(O)CC(=O)/C=C/c1ccc(C)cc1 (centres undefined)	–
2	41	CCCCCC(=O)/C=C/c1ccc(O)c(OC)c1	–
1	94	CCCC(O)CC(=O)CCc1ccc(OC)c(OC)c1 (centres undefined)	–
